Values after ≈ are worked out from the molar mass of the structure shown. Active and inactive are the calls of the source. The rule behind the calls is not given here.
What was measured:
Staphylococcus aureus [1] = test: Antibiofilm activity against Staphylococcus aureus UAMS-1 assessed as destruction catheter-associated biofilm formation measured after 48 hrs (reference value: 1.53 x 10^8); format: functional
How it was run: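 Plasma-coated catheters colonised for 24 h at 37 °C with gentle shaking, starting from ~1 × 10^7 CFU of MSSA UAMS-1 in biofilm medium (TSB plus glucose and NaCl). […] Medium renewed at 24 h. Catheters (n = 3) sonicated at 48 h and plated on TSA for CFU per catheter.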

[2] = Toxicity in CD1 mouse assessed as effect on total bilirubin level at 50 mg/kg, ip administered as single dose measured after 24 hrs; format: organism-based; details: in vivo
How it was run: (§1)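 Male CD-1 mice, 8 weeks, 32–37 g, n = 10 per dose. Single IP injection at 5, 20 or 50 mg/kg in 0.9% saline, filter-sterilized; saline vehicle group. Blood taken by cardiac puncture 24 h later. 14 plasma markers measured on a chemistry panel, reported as mean ± SE. Toxicity judged by significance versus controls, normal ranges, dose-dependence and consistency across organ markers.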

Staphylococcus aureus [3] = test: Inhibition of DNA synthesis in Staphylococcus aureus ATCC 29213 at 0.25 times MIC measured by liquid scintillation counter; format: functional
How it was run: (§2)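 Early-exponential cells in CAMHB added to drug (40x stock) in triplicate, with a no-drug control. After 30 min pre-incubation at room temperature, [3H]thymidine 3.0 µCi/tube (DNA) or [3H]uridine 0.5 µCi/tube (RNA) added for 30 min at room temperature. Stopped with cold TCA, precipitate filtered and washed, then scintillation counted.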

Staphylococcus aureus [4] = test: Inhibition of protein synthesis in Staphylococcus aureus ATCC 29213 at 4 times MIC measured by liquid scintillation counter; format: functional
Staphylococcus aureus [5] = test: Antimicrobial activity against Staphylococcus aureus ATCC 29213 assessed as inhibition of cell wall synthesis at 2 times MIC measured by liquid scintillation counter; format: functional
How it was run: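 Early-exponential cells resuspended in M9 minimal medium, drug (40x stock) in triplicate, 30 min pre-incubation at 37 °C. [14C]N-acetylglucosamine 0.4 µCi/reaction for 45 min at 37 °C. Stopped with 8% SDS, heated 95 °C 30 min, spotted on nitrocellulose, washed with 0.1% SDS, then scintillation counted.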

Enterococcus faecium [6] = test: Antimicrobial activity against vancomycin-resistant Enterococcus faecium ATCC 700221 assessed as bacterial growth inhibitions by CLSI protocol based microdilution method; format: functional
Enterococcus faecalis [7] = test: Antibiofilm activity against Enterococcus faecalis ATCC 29212 assessed as destruction of biofilm formation at 1 times MIC after 24 hrs by crystal violet staining based assay relative to control; format: functional
How it was run: (§3)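 Overnight culture brought to 0.5 McFarland in PBS, diluted 1:100 in CAMHB with 1% glucose. Inhibition: cells plus compound (in DMSO) at 2x, 1x, 0.5xMIC, 24 h at 35 °C, triplicate. Destruction: 24 h biofilm grown without drug, washed, fresh medium with compound, further 24 h. Then washed, dried, 0.1% crystal violet, solubilized in 33% acetic acid, OD 620 nm. Controls are DMSO-only and broth-only wells.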

[8] = Toxicity in CD1 mouse assessed as blood plasma albumin level at 50 mg/kg, ip administered as single dose measured after 24 hrs; format: organism-based; details: in vivo; how it was run: as §1
Staphylococcus aureus [9] = test: Antimicrobial activity against methicillin-sensitive Staphylococcus aureus ATCC 29213 by CLSI-based broth microdilution assay; format: functional
[10] = Toxicity in CD1 mouse assessed as effect on pancreatic amylase level at 50 mg/kg, ip administered as single dose measured after 24 hrs; format: organism-based; details: in vivo; how it was run: as §1
Staphylococcus aureus [11] = test: Inhibition of lipid synthesis in Staphylococcus aureus ATCC 29213 at 0.25 times MIC measured by liquid scintillation counter; format: functional
How it was run: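 Early-exponential cells in CAMHBII with drug in triplicate. Lipids extracted with chloroform/water, centrifuged, organic phase dried, then scintillation counted.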

Enterococcus faecalis [12] = test: Antibacterial activity against vancomycin-intermediate Enterococcus faecalis ATCC 29212 assessed as bacterial growth inhibition by measuring fold increase in MIC after14 passages by broth dilution method; format: functional, organism-based
[13] = Toxicity in CD1 mouse assessed as effect on potassium level at 50 mg/kg, ip administered as single dose measured after 24 hrs; format: organism-based; details: in vivo; how it was run: as §1
Enterococcus faecalis [14] = test: Antibiofilm activity against Enterococcus faecalis ATCC 29212 assessed as destruction of biofilm formation at 2 times MIC after 24 hrs by crystal violet staining based assay relative to control; format: functional; how it was run: as §3
[15] = Selectivity index, ratio of IC50 for cytotoxicity against human HEK-293T cells to MIC of antimicrobial activity against methicillin-susceptible Staphylococcus aureus ATCC 25923; format: toxicity, cell-based; details: read-out: Selectivity Index
[16] = Toxicity in CD1 mouse assessed as effect on calcium level at 50 mg/kg, ip administered as single dose measured after 24 hrs; format: organism-based; details: in vivo; how it was run: as §1
Staphylococcus aureus [17] = test: Antibiofilm activity against Staphylococcus aureus ATCC 25923 assessed as destruction of biofilm formation at 1 times MIC after 24 hrs by crystal violet staining based assay relative to control; format: functional; how it was run: as §3
Enterococcus faecium [18] = test: Antimicrobial activity against vancomycin-resistant Enterococcus faecium clinical isolate 1091282 by CLSI-based broth microdilution assay; format: functional
Staphylococcus aureus [19] = test: Inhibition of RNA synthesis in Staphylococcus aureus ATCC 29213 at 4 times MIC measured by liquid scintillation counter; format: functional; how it was run: as §2
Enterococcus faecium [20] = test: Antimicrobial activity against vancomycin-resistant Enterococcus faecium clinical isolate 1094112 by CLSI-based broth microdilution assay; format: functional
Enterococcus faecium [21] = test: Antimicrobial activity against vancomycin-resistant Enterococcus faecium clinical isolate 1100440 by CLSI-based broth microdilution assay; format: functional
Staphylococcus aureus [22] = test: Inhibition of RNA synthesis in Staphylococcus aureus ATCC 29213 at 0.25 times MIC measured by liquid scintillation counter; format: functional; how it was run: as §2
[23] = Toxicity in CD1 mouse assessed as effect on sodium level at 50 mg/kg, ip administered as single dose measured after 24 hrs; format: organism-based; details: in vivo; how it was run: as §1
[24] = Toxicity in CD1 mouse assessed as effect on liver 50 mg/kg, ip administered as single dose measured after 24 hrs by TUNEL assay; format: organism-based; details: in vivo
How it was run: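 Male CD-1 mice, single IP 50 mg/kg in saline; saline control. Acetaminophen 300 mg/kg and cisplatin 20 mg/kg IP as positive controls. At 24 h, liver and kidney paraffin-embedded, 5-µm sections, TUNEL stained with DAPI counterstain, imaged by fluorescence microscopy.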

Staphylococcus aureus [25] = test: Bactericidal activity against Staphylococcus aureus ATCC 33591 assessed as reduction bacterial growth at 4X MIC measured after 4 hrs by time-kill kinetic assay; format: functional
How it was run: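 Log-phase culture diluted to ~5 × 10^6 CFU/ml in warm CAMHB, exposed at 4xMIC, 35 °C. 20 µl samples every 2 h, 10-fold dilutions to 10^-5, 6 × 6 drop plating. CFU/ml counted after 18–24 h at 35 °C; triplicate.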

Enterococcus faecium [26] = test: Antimicrobial activity against vancomycin-resistant Enterococcus faecium clinical isolate 1091720 by CLSI-based broth microdilution assay; format: functional
Staphylococcus aureus [27] = test: Antibacterial activity against vancomycin-intermediate susceptible Staphylococcus aureus ATCC 25923 assessed as bacterial growth inhibition by measuring fold increase in MIC between 14 passages by broth dilution method; format: functional
[28] = Toxicity in CD1 mouse assessed as effect on blood urea nitrogen level at 50 mg/kg, ip administered as single dose measured after 24 hrs; format: organism-based; details: in vivo; how it was run: as §1

For `O=C(O)c1ccc(-n2cc(CNc3cc(F)cc(C(F)(F)F)c3)c(-c3ccc(C(F)(F)F)cc3)n2)cc1`, the Activity (Staphylococcus aureus [1]) was 4.74 10^5CFU, the Activity [2] was “Non-Toxic” and the “inhibition (INH)” value (Staphylococcus aureus [3]) was 44%. For the same molecule, the inhibition (Staphylococcus aureus [4]) was 100%, the “inhibition (INH)” value (Staphylococcus aureus [5]) was 39.5% and the MIC (Enterococcus faecium [6]) was 0.78 µg/mL (≈ 1.49 µM). For the same molecule, the Activity (Enterococcus faecalis [7]) was 75%, the Activity [8] was “Non-Toxic” and the MIC (Staphylococcus aureus [9]) was 2 µg/mL (≈ 3.82 µM). The Activity [10] was “Non-Toxic”, the “inhibition (INH)” value (Staphylococcus aureus [11]) was 20.7% and the Activity (Enterococcus faecalis [12]) was “inactive”. The Activity [13] was “Non-Toxic”, the Activity (Enterococcus faecalis [14]) was 85% and the selectivity ratio [15] was 13. The Activity [16] was “Non-Toxic”, the Activity (Staphylococcus aureus [17]) was 55% and the MIC (Enterococcus faecium [18]) was 2 µg/mL (≈ 3.82 µM). The “inhibition (INH)” value (Staphylococcus aureus [19]) was 98%, the MIC (Enterococcus faecium [20]) was 4 µg/mL (≈ 7.64 µM) and the MIC (Enterococcus faecium [21]) was 4 µg/mL (≈ 7.64 µM). For the same molecule, the “inhibition (INH)” value (Staphylococcus aureus [22]) was 15.5%, the Activity [23] was “Non-Toxic” and the Activity [24] was “Non-Toxic”. For the same molecule, the Activity (Staphylococcus aureus [25]) was 3 log10CFU/ml, the MIC (Enterococcus faecium [26]) was 4 µg/mL (≈ 7.64 µM) and the “fold change (FC)” value (Staphylococcus aureus [27]) was 2. The Activity [28] was “Non-Toxic”.

Source: ChEMBL document CHEMBL4814057, “4-4-(Anilinomethyl)-3-[4-(trifluoromethyl)phenyl]-1H-pyrazol-1-ylbenzoic acid derivatives as potent anti-gram-positive bacterial agents” (Eur J Med Chem, 2021)
